{"source": "ChEMBL document CHEMBL4052674", "about": "“Discovery of novel quinazoline-2,4(1H,3H)-dione derivatives as potent PARP-2 selective inhibitors” (Bioorg Med Chem, 2017)", "data": [{"species_on_record": "Homo sapiens", "test": "Selectivity index, ratio of IC50 for recombinant human PARP-1 expressed in Escherichia coli BL21 (DE3) to IC50 for recombinant human PARP-2 expressed in Escherichia coli BL21 (DE3)", "method_in_brief": "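Human recombinant PARP-1 and PARP-2, expressed from plasmid and purified, were tested for inhibition of enzyme activity by ELISA and by chemical quantitation of NAD⁺. IC50 for each isoform was averaged from two or three independent experiments. The selectivity value is the ratio of the PARP-1 IC50 to the PARP-2 IC50.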", "values": [{"smiles": "CC(C)(C)OC(=O)N1CC[C@H](C(=O)Nc2cc(Cn3c(=O)[nH]c(=O)c4ccccc43)cnc2F)C1", "Ratio IC50": 4.6}, {"smiles": "O=C(Nc1cc(Cn2c(=O)[nH]c(=O)c3ccccc32)cnc1F)[C@H]1CCN(c2ccccc2)C1", "Ratio IC50": 22.8}, {"smiles": "CC(C)(C)OC(=O)N1CC[C@H](C(=O)Nc2cc(Cn3c(=O)[nH]c(=O)c4ccccc43)ccc2Br)C1", "Ratio IC50": 5.1}, {"smiles": "O=C(Nc1cc(Cn2c(=O)[nH]c(=O)c3ccccc32)cnc1Cl)[C@H]1CCNC1", "Ratio IC50": 4.4}, {"smiles": "O=C(Nc1cc(Cn2c(=O)[nH]c(=O)c3ccccc32)cnc1F)[C@H]1CCN(CC2CC2)C1", "Ratio IC50": 1.6}, {"smiles": "O=C(Nc1cc(Cn2c(=O)[nH]c(=O)c3ccccc32)cnc1F)[C@H]1CCN(C2CCC(F)(F)CC2)C1", "Ratio IC50": 6.8}, {"smiles": "O=C(Nc1cc(Cn2c(=O)[nH]c(=O)c3ccccc32)cnc1F)[C@H]1CCN(CCC2CC2)C1", "Ratio IC50": 1.8}, {"smiles": "O=C(Nc1cc(Cn2c(=O)[nH]c(=O)c3ccccc32)cnc1F)[C@H]1CCN(CCC(F)(F)F)C1", "Ratio IC50": 1}, {"smiles": "CC(C)(C)OC(=O)N1CC[C@H](C(=O)Nc2cc(Cn3c(=O)[nH]c(=O)c4ccccc43)cnc2Cl)C1", "Ratio IC50": 19}, {"smiles": "O=C(Nc1cc(Cn2c(=O)[nH]c(=O)c3ccccc32)cnc1F)[C@H]1CCN(CC(F)(F)F)C1", "Ratio IC50": 40.6}, {"smiles": "O=C(Nc1cc(Cn2c(=O)[nH]c(=O)c3ccccc32)cnc1F)[C@H]1CCNC1", "Ratio IC50": 0.18}, {"smiles": "O=C(Nc1cncc(Cn2c(=O)[nH]c(=O)c3ccccc32)c1)[C@H]1CCNC1", "Ratio IC50": 0.04}, {"smiles": "O=C(Nc1cc(Cn2c(=O)[nH]c(=O)c3ccccc32)cnc1F)[C@H]1CCN(Cc2ccncc2)C1", "Ratio IC50": 10.7}, {"smiles": "CC(C)(C)OC(=O)N1CC[C@H](C(=O)Nc2cc(Cn3c(=O)[nH]c(=O)c4ccccc43)ccc2Cl)C1", "Ratio IC50": 0.7}, {"smiles": "O=C(Nc1cc(Cn2c(=O)[nH]c(=O)c3ccccc32)cnc1F)[C@H]1CCN(C(=O)C2CC2)C1", "Ratio IC50": 12}, {"smiles": "O=C(Nc1cc(Cn2c(=O)[nH]c(=O)c3ccccc32)cnc1F)[C@H]1CCN(Cc2ccccc2)C1", "Ratio IC50": 2.5}]}, {"molecular_target": "Poly [ADP-ribose] polymerase 2 (Homo sapiens, UniProt Q9UGN5)", "sequence (Q9UGN5 whole entry)": "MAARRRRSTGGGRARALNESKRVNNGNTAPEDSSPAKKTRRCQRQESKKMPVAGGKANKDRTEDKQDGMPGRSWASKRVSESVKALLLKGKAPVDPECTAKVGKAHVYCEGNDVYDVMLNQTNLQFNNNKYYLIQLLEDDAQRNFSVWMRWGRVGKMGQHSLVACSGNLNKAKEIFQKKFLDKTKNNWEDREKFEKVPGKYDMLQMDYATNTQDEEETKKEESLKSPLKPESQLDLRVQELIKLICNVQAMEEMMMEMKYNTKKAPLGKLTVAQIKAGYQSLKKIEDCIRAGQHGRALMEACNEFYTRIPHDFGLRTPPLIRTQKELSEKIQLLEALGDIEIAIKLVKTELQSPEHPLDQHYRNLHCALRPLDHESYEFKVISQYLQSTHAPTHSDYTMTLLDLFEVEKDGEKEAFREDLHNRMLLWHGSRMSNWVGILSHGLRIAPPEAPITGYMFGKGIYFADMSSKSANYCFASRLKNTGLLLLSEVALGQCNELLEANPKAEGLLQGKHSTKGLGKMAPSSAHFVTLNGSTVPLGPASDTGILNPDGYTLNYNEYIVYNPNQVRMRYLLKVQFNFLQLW", "test": "Inhibition of recombinant human PARP-2 expressed in Escherichia coli BL21 (DE3) using sheared DNA as substrate in presence of biotinylated NAD after 1 hr by ELISA", "units": {"IC50": "nM"}, "values": [{"smiles": "CC(C)(C)OC(=O)N1CC[C@H](C(=O)Nc2cc(Cn3c(=O)[nH]c(=O)c4ccccc43)cnc2F)C1", "IC50": 8.6}, {"smiles": "CC(C)(C)OC(=O)N1CC[C@H](C(=O)Nc2cc(Cn3c(=O)[nH]c(=O)c4ccccc43)cnc2Br)C1", "IC50": "> 100"}, {"smiles": "O=C(Nc1cc(Cn2c(=O)[nH]c(=O)c3ccccc32)ccc1Br)[C@H]1CCNC1", "IC50": "> 100"}, {"smiles": "O=C(Nc1cc(Cn2c(=O)[nH]c(=O)c3ccccc32)ccc1[N+](=O)[O-])[C@H]1CCNC1", "IC50": "> 100"}, {"smiles": "O=C(Nc1cc(Cn2c(=O)[nH]c(=O)c3ccccc32)cnc1F)[C@H]1CCN(c2ccccc2)C1", "IC50": 4.1}, {"smiles": "CC(C)(C)OC(=O)N1CC[C@H](C(=O)Nc2cncc(Cn3c(=O)[nH]c(=O)c4ccccc43)c2)C1", "IC50": "> 100"}, {"smiles": "CC(C)(C)OC(=O)N1CC[C@H](C(=O)Nc2cc(Cn3c(=O)[nH]c(=O)c4ccccc43)ccc2[N+](=O)[O-])C1", "IC50": "> 100"}, {"smiles": "CC(C)(C)OC(=O)N1CC[C@H](C(=O)Nc2cc(Cn3c(=O)[nH]c(=O)c4ccccc43)ccc2Br)C1", "IC50": 68}, {"smiles": "O=C(Nc1cc(Cn2c(=O)[nH]c(=O)c3ccccc32)cnc1Cl)[C@H]1CCNC1", "IC50": 40}, {"smiles": "CC(C)(C)OC(=O)N1CC[C@H](C(=O)Nc2cc(Cn3c(=O)[nH]c(=O)c4ccccc43)ccc2O)C1", "IC50": "> 100"}, {"smiles": "O=C(Nc1cc(Cn2c(=O)[nH]c(=O)c3ccccc32)cnc1F)[C@H]1CCN(CC2CC2)C1", "IC50": 3.6}, {"smiles": "O=C(Nc1cc(Cn2c(=O)[nH]c(=O)c3ccccc32)ccc1Cl)[C@H]1CCNC1", "IC50": "> 100"}, {"smiles": "O=C(Nc1cc(Cn2c(=O)[nH]c(=O)c3ccccc32)cnc1F)[C@H]1CCN(C2CCC(F)(F)CC2)C1", "IC50": 11.9}, {"smiles": "O=C(Nc1cc(Cn2c(=O)[nH]c(=O)c3ccccc32)cnc1F)[C@H]1CCN(CCC2CC2)C1", "IC50": 1}, {"smiles": "O=C(Nc1cc(Cn2c(=O)[nH]c(=O)c3ccccc32)cnc1F)[C@H]1CCN(CCC(F)(F)F)C1", "IC50": 2.9}, {"smiles": "CC(C)(C)OC(=O)N1CC[C@H](C(=O)Nc2cc(Cn3c(=O)[nH]c(=O)c4ccccc43)cnc2Cl)C1", "IC50": 12.2}, {"smiles": "O=C(Nc1cc(Cn2c(=O)[nH]c(=O)c3ccccc32)cnc1F)[C@H]1CCN(CC(F)(F)F)C1", "IC50": 11.5}, {"smiles": "O=C(Nc1cc(Cn2c(=O)[nH]c(=O)c3ccccc32)cnc1Br)[C@H]1CCNC1", "IC50": "> 100"}, {"smiles": "O=C(Nc1cc(Cn2c(=O)[nH]c(=O)c3ccccc32)cnc1F)[C@H]1CCNC1", "IC50": 80}, {"smiles": "O=C(Nc1cncc(Cn2c(=O)[nH]c(=O)c3ccccc32)c1)[C@H]1CCNC1", "IC50": 220}, {"smiles": "O=C(Nc1cc(Cn2c(=O)[nH]c(=O)c3ccccc32)cnc1F)[C@H]1CCN(Cc2ccncc2)C1", "IC50": 5.8}, {"smiles": "CC(C)(C)OC(=O)N1CC[C@H](C(=O)Nc2cc(Cn3c(=O)[nH]c(=O)c4ccccc43)ccc2Cl)C1", "IC50": 9.1}, {"smiles": "O=C(Nc1cc(Cn2c(=O)[nH]c(=O)c3ccccc32)cnc1F)[C@H]1CCN(C(=O)C2CC2)C1", "IC50": 4.5}, {"smiles": "CC(C)(C)OC(=O)N1CC[C@H](C(=O)Nc2cc(Cn3c(=O)[nH]c(=O)c4ccccc43)ccc2N)C1", "IC50": "> 100"}, {"smiles": "O=C(Nc1cc(Cn2c(=O)[nH]c(=O)c3ccccc32)cnc1F)[C@H]1CCN(Cc2ccccc2)C1", "IC50": 5.4}]}, {"molecular_target": "Poly [ADP-ribose] polymerase 1 (Homo sapiens, UniProt P09874)", "sequence (P09874 whole entry)": "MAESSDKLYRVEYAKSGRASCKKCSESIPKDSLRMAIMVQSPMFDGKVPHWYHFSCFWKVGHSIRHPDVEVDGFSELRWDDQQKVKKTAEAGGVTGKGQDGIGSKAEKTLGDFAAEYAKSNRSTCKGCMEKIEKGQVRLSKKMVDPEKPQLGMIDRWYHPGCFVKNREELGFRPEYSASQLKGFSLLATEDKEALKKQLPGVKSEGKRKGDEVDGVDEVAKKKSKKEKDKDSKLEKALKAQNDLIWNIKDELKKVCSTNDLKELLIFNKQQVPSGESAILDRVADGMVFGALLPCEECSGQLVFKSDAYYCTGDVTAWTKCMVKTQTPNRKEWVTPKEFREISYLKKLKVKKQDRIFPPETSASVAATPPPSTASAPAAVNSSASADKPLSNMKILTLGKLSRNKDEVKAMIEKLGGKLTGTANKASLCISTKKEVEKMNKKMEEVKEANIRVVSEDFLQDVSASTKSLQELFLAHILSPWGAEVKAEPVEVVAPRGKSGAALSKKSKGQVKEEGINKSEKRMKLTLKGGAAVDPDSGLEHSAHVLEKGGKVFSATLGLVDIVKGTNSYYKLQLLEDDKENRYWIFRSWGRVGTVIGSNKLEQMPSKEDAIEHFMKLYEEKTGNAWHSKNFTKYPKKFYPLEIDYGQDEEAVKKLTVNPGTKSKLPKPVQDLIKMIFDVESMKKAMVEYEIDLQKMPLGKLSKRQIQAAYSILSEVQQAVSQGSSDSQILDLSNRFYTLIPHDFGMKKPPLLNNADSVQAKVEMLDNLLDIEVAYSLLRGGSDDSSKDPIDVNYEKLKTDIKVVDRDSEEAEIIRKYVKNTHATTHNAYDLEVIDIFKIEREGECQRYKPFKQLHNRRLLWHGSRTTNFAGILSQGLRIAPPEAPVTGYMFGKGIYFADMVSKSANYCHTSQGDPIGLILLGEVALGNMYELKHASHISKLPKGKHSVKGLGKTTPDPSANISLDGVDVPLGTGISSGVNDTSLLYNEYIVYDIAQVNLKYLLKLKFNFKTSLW", "test": "Inhibition of recombinant human PARP-1 expressed in Escherichia coli BL21 (DE3) using sheared DNA as substrate in presence of biotinylated NAD after 1 hr by ELISA", "units": {"IC50": "nM"}, "values": [{"smiles": "CC(C)(C)OC(=O)N1CC[C@H](C(=O)Nc2cc(Cn3c(=O)[nH]c(=O)c4ccccc43)cnc2F)C1", "IC50": 39.8}, {"smiles": "CC(C)(C)OC(=O)N1CC[C@H](C(=O)Nc2cc(Cn3c(=O)[nH]c(=O)c4ccccc43)cnc2Br)C1", "IC50": "> 100"}, {"smiles": "O=C(Nc1cc(Cn2c(=O)[nH]c(=O)c3ccccc32)ccc1Br)[C@H]1CCNC1", "IC50": "> 100"}, {"smiles": "O=C(Nc1cc(Cn2c(=O)[nH]c(=O)c3ccccc32)ccc1[N+](=O)[O-])[C@H]1CCNC1", "IC50": "> 100"}, {"smiles": "O=C(Nc1cc(Cn2c(=O)[nH]c(=O)c3ccccc32)cnc1F)[C@H]1CCN(c2ccccc2)C1", "IC50": 92.6}, {"smiles": "CC(C)(C)OC(=O)N1CC[C@H](C(=O)Nc2cncc(Cn3c(=O)[nH]c(=O)c4ccccc43)c2)C1", "IC50": "> 100"}, {"smiles": "CC(C)(C)OC(=O)N1CC[C@H](C(=O)Nc2cc(Cn3c(=O)[nH]c(=O)c4ccccc43)ccc2[N+](=O)[O-])C1", "IC50": "> 100"}, {"smiles": "CC(C)(C)OC(=O)N1CC[C@H](C(=O)Nc2cc(Cn3c(=O)[nH]c(=O)c4ccccc43)ccc2Br)C1", "IC50": 346}, {"smiles": "O=C(Nc1cc(Cn2c(=O)[nH]c(=O)c3ccccc32)cnc1Cl)[C@H]1CCNC1", "IC50": 174}, {"smiles": "CC(C)(C)OC(=O)N1CC[C@H](C(=O)Nc2cc(Cn3c(=O)[nH]c(=O)c4ccccc43)ccc2O)C1", "IC50": "> 100"}, {"smiles": "O=C(Nc1cc(Cn2c(=O)[nH]c(=O)c3ccccc32)cnc1F)[C@H]1CCN(CC2CC2)C1", "IC50": 5.7}, {"smiles": "O=C(Nc1cc(Cn2c(=O)[nH]c(=O)c3ccccc32)ccc1Cl)[C@H]1CCNC1", "IC50": "> 100"}, {"smiles": "O=C(Nc1cc(Cn2c(=O)[nH]c(=O)c3ccccc32)cnc1F)[C@H]1CCN(C2CCC(F)(F)CC2)C1", "IC50": 81}, {"smiles": "O=C(Nc1cc(Cn2c(=O)[nH]c(=O)c3ccccc32)cnc1F)[C@H]1CCN(CCC2CC2)C1", "IC50": 1.4}, {"smiles": "O=C(Nc1cc(Cn2c(=O)[nH]c(=O)c3ccccc32)cnc1F)[C@H]1CCN(CCC(F)(F)F)C1", "IC50": 3.1}, {"smiles": "CC(C)(C)OC(=O)N1CC[C@H](C(=O)Nc2cc(Cn3c(=O)[nH]c(=O)c4ccccc43)cnc2Cl)C1", "IC50": 232}, {"smiles": "O=C(Nc1cc(Cn2c(=O)[nH]c(=O)c3ccccc32)cnc1F)[C@H]1CCN(CC(F)(F)F)C1", "IC50": 467}, {"smiles": "O=C(Nc1cc(Cn2c(=O)[nH]c(=O)c3ccccc32)cnc1Br)[C@H]1CCNC1", "IC50": "> 100"}, {"smiles": "O=C(Nc1cc(Cn2c(=O)[nH]c(=O)c3ccccc32)cnc1F)[C@H]1CCNC1", "IC50": 13.7}, {"smiles": "O=C(Nc1cncc(Cn2c(=O)[nH]c(=O)c3ccccc32)c1)[C@H]1CCNC1", "IC50": 9.9}, {"smiles": "O=C(Nc1cc(Cn2c(=O)[nH]c(=O)c3ccccc32)cnc1F)[C@H]1CCN(Cc2ccncc2)C1", "IC50": 62}, {"smiles": "CC(C)(C)OC(=O)N1CC[C@H](C(=O)Nc2cc(Cn3c(=O)[nH]c(=O)c4ccccc43)ccc2Cl)C1", "IC50": 6.2}, {"smiles": "O=C(Nc1cc(Cn2c(=O)[nH]c(=O)c3ccccc32)cnc1F)[C@H]1CCN(C(=O)C2CC2)C1", "IC50": 54}, {"smiles": "CC(C)(C)OC(=O)N1CC[C@H](C(=O)Nc2cc(Cn3c(=O)[nH]c(=O)c4ccccc43)ccc2N)C1", "IC50": "> 100"}, {"smiles": "O=C(Nc1cc(Cn2c(=O)[nH]c(=O)c3ccccc32)cnc1F)[C@H]1CCN(Cc2ccccc2)C1", "IC50": 13.3}]}]}
